Assays:
Format in all cases: ADME, organism-based
[1] = Half life in wild-type Wistar rat at 5 mg/kg, po by LC-MS/MS analysis; design: dose 5 mg/kg, route oral; settings: in vivo
In short: (§1)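 Male Wistar wild-type rats and Mrp2-deficient TR⁻ rats with femoral artery and vein cannulas. Sulfasalazine given as an iv bolus (5 mg/kg, water at pH 9–10) and by oral gavage, each followed by arterial plasma sampling over 24 h. Sulfasalazine and sulfapyridine measured by LC-MS/MS; noncompartmental parameters; mean ± S.D., n = 3.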

[2] = Half life in BCRP knockout Sprague-Dawley rat at 5 mg/kg, iv by LC-MS/MS analysis; design: dose 5 mg/kg, route intravenous; settings: in vivo
In short: (§2)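 Male Sprague-Dawley knockout rats or wild-type rats matched for age and weight, with femoral artery and vein cannulas. Crossover design: sulfasalazine 5 mg/kg iv bolus (water, pH 9–10) on day 0, then 20 mg/kg oral gavage (0.5% carboxymethyl cellulose in PBS, pH 7.4) on day 3. Arterial plasma collected 0–24 h. Sulfasalazine and sulfapyridine measured by LC-MS/MS; noncompartmental parameters; mean ± S.D., n = 4 to 8.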

[3] = Tmax in MRP2 knockout Sprague-Dawley rat at 20 mg/kg, po by LC-MS/MS analysis; design: dose 20 mg/kg, route oral; settings: in vivo
In short: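 Male Sprague-Dawley rats (knockout or wild type, matched for age and weight) with femoral artery and vein cannulas, recovered ≥2 days. In an i.v./oral crossover with a 3-day washout, sulfasalazine was given by oral gavage at 20 mg/kg in 0.5% carboxymethyl cellulose/PBS pH 7.4. Arterial plasma was sampled 0–24 h and analysed by LC-MS/MS (1–5000 ng/ml). Noncompartmental analysis; n = 4 to 8.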

[4] = Volume of distribution at steady state in wild-type Wistar rat at 5 mg/kg, iv by LC-MS/MS analysis; design: dose 5 mg/kg, route intravenous; settings: in vivo, read-out: Vdss; in short: as §1
[5] = Tmax in MRP2-deficient Wistar rat at 5 mg/kg, po by LC-MS/MS analysis; design: dose 5 mg/kg, route oral; settings: in vivo
[6] = Oral bioavailability in wild-type Wistar rat at 5 mg/kg by LC-MS/MS analysis; settings: in vivo; in short: as §1
[7] = Oral bioavailability in MDR1A knockout Sprague-Dawley rat at 20 mg/kg by LC-MS/MS analysis; settings: in vivo; in short: as §2
[8] = Half life in BCRP knockout Sprague-Dawley rat at 20 mg/kg, po by LC-MS/MS analysis; design: dose 20 mg/kg, route oral; settings: in vivo; in short: as §2
[9] = Half life in wild-type Sprague-Dawley rat at 5 mg/kg, iv by LC-MS/MS analysis; design: dose 5 mg/kg, route intravenous; settings: in vivo; in short: as §2
[10] = Half life in wild-type Wistar rat at 5 mg/kg, iv by LC-MS/MS analysis; design: dose 5 mg/kg, route intravenous; settings: in vivo; in short: as §1
[11] = AUC (infinity) in MDR1A knockout Sprague-Dawley rat at 5 mg/kg, iv by LC-MS/MS analysis; design: time infinity, dose 5 mg/kg, route intravenous; settings: plasma
In short: (§3)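 Male Sprague-Dawley knockout or age/weight-matched wild-type rats with femoral artery and vein cannulas. Crossover design: day 0 i.v. bolus 5 mg/kg sulfasalazine in water at pH 9–10, then day 3 gavage 20 mg/kg in 0.5% carboxymethyl cellulose/PBS pH 7.4. Arterial plasma was sampled to 24 h. Sulfasalazine and sulfapyridine were measured by LC-MS/MS (1–5000 ng/ml). Parameters are noncompartmental; n = 4–8, mean ± S.D.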

[12] = Clearance in wild-type Sprague-Dawley rat at 5 mg/kg, iv by LC-MS/MS analysis; design: dose 5 mg/kg, route intravenous; settings: in vivo; in short: as §3
[13] = Volume of distribution at steady state in MRP2-deficient Wistar rat at 5 mg/kg, iv by LC-MS/MS analysis; design: dose 5 mg/kg, route intravenous; settings: in vivo, read-out: Vdss; in short: as §1
[14] = Oral bioavailability in MRP2-deficient Wistar rat at 5 mg/kg by LC-MS/MS analysis; settings: in vivo; in short: as §1
[15] = Oral bioavailability in wild-type Sprague-Dawley rat at 20 mg/kg by LC-MS/MS analysis; settings: in vivo; in short: as §2
[16] = Half life in MRP2-deficient Wistar rat at 5 mg/kg, iv by LC-MS/MS analysis; design: dose 5 mg/kg, route intravenous; settings: in vivo; in short: as §1
[17] = Half life in MDR1A knockout Sprague-Dawley rat at 5 mg/kg, iv by LC-MS/MS analysis; design: dose 5 mg/kg, route intravenous; settings: in vivo; in short: as §2
[18] = AUC (infinity) in MRP2 knockout Sprague-Dawley rat at 20 mg/kg, po by LC-MS/MS analysis; design: time infinity, dose 20 mg/kg, route oral; settings: plasma; in short: as §3
[19] = Cmax in MRP2 knockout Sprague-Dawley rat at 20 mg/kg, po by LC-MS/MS analysis; design: dose 20 mg/kg, route oral; settings: in vivo; in short: as §3
[20] = AUC (infinity) in wild-type Sprague-Dawley rat at 5 mg/kg, iv by LC-MS/MS analysis; design: time infinity, dose 5 mg/kg, route intravenous; settings: plasma; in short: as §3
[21] = Volume of distribution at steady state in BCRP knockout Sprague-Dawley rat at 5 mg/kg, iv by LC-MS/MS analysis; design: dose 5 mg/kg, route intravenous; settings: in vivo, read-out: Vdss; in short: as §2
[22] = Cmax in BCRP knockout Sprague-Dawley rat at 20 mg/kg, po by LC-MS/MS analysis; design: dose 20 mg/kg, route oral; settings: in vivo; in short: as §3
[23] = Clearance in MRP2-deficient Wistar rat at 5 mg/kg, iv by LC-MS/MS analysis; design: dose 5 mg/kg, route intravenous; settings: in vivo
In short: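 Male Wistar wild-type or Mrp2-deficient TR⁻ rats with femoral artery and vein cannulas. Sulfasalazine was given as a 5 mg/kg i.v. bolus and as a 20 mg/kg oral dose. Arterial plasma was sampled to 24 h and analysed for parent and sulfapyridine by LC-MS/MS. Noncompartmental parameters; n = 3, mean ± S.D.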

[24] = Clearance in BCRP knockout Sprague-Dawley rat at 5 mg/kg, iv by LC-MS/MS analysis; design: dose 5 mg/kg, route intravenous; settings: in vivo; in short: as §3
[25] = Half life in wild-type Sprague-Dawley rat at 20 mg/kg, po by LC-MS/MS analysis; design: dose 20 mg/kg, route oral; settings: in vivo; in short: as §2
[26] = Oral bioavailability in BCRP knockout Sprague-Dawley rat at 20 mg/kg by LC-MS/MS analysis; settings: in vivo; in short: as §2
[27] = Half life in MRP2 knockout Sprague-Dawley rat at 20 mg/kg, po by LC-MS/MS analysis; design: dose 20 mg/kg, route oral; settings: in vivo; in short: as §2
[28] = Oral bioavailability in MRP2 knockout Sprague-Dawley rat at 20 mg/kg by LC-MS/MS analysis; settings: in vivo; in short: as §2
[29] = AUC (infinity) in wild-type Sprague-Dawley rat at 20 mg/kg, po by LC-MS/MS analysis; design: time infinity, dose 20 mg/kg, route oral; settings: plasma; in short: as §3
[30] = AUC (infinity) in MRP2 knockout Sprague-Dawley rat at 5 mg/kg, iv by LC-MS/MS analysis; design: time infinity, dose 5 mg/kg, route intravenous; settings: plasma; in short: as §3
[31] = Volume of distribution at steady state in MDR1A knockout Sprague-Dawley rat at 5 mg/kg, iv by LC-MS/MS analysis; design: dose 5 mg/kg, route intravenous; settings: in vivo, read-out: Vdss; in short: as §2
[32] = Volume of distribution at steady state in wild-type Sprague-Dawley rat at 5 mg/kg, iv by LC-MS/MS analysis; design: dose 5 mg/kg, route intravenous; settings: in vivo, read-out: Vdss; in short: as §2
[33] = Cmax in wild-type Wistar rat at 5 mg/kg, po by LC-MS/MS analysis; design: dose 5 mg/kg, route oral; settings: in vivo
[34] = AUC (infinity) in MRP2-deficient Wistar rat at 5 mg/kg, po by LC-MS/MS analysis; design: time infinity, dose 5 mg/kg, route oral; settings: plasma
[35] = Clearance in MDR1A knockout Sprague-Dawley rat at 5 mg/kg, iv by LC-MS/MS analysis; design: dose 5 mg/kg, route intravenous; settings: in vivo; in short: as §3
[36] = Cmax in MDR1A knockout Sprague-Dawley rat at 20 mg/kg, po by LC-MS/MS analysis; design: dose 20 mg/kg, route oral; settings: in vivo; in short: as §3
[37] = Tmax in wild-type Wistar rat at 5 mg/kg, po by LC-MS/MS analysis; design: dose 5 mg/kg, route oral; settings: in vivo

O=C(O)c1cc(/N=N/c2ccc(S(=O)(=O)Nc3ccccn3)cc2)ccc1O [SULFASALAZINE]
half-life [1]: 2.1 h
half-life [2]: 1.4 h
Tmax [3]: 0.25 h
Vd [4]: 0.244 L/kg
Tmax [5]: 0.25 h
bioavailability [6]: 3.8%
bioavailability [7]: 2.8%
half-life [8]: 1.9 h
half-life [9]: 1.6 h
half-life [10]: 1.5 h
AUC(0-inf) [11]: 6260 ng·h/mL
clearance [12]: 10.4 mL/min/kg
Vd [13]: 0.839 L/kg
bioavailability [14]: 1.5%
bioavailability [15]: 1.4%
half-life [16]: 4 h
half-life [17]: 1 h
AUC(0-inf) [18]: 635 ng·h/mL
Cmax [19]: 320 ng/mL
AUC(0-inf) [20]: 8400 ng·h/mL
Vd [21]: 0.408 L/kg
Cmax [22]: 3870 ng/mL
clearance [23]: 10.9 mL/min/kg
clearance [24]: 7.8 mL/min/kg
half-life [25]: 2.6 h
bioavailability [26]: 30%
half-life [27]: 3.8 h
bioavailability [28]: 4%
AUC(0-inf) [29]: 562 ng·h/mL
AUC(0-inf) [30]: 4320 ng·h/mL
Vd [31]: 0.285 L/kg
Vd [32]: 0.168 L/kg
Cmax [33]: 490 ng/mL
AUC(0-inf) [34]: 462 ng·h/mL
clearance [35]: 13.5 mL/min/kg
Cmax [36]: 213 ng/mL
Tmax [37]: 0.5 h
